Reference: ChEMBL document CHEMBL1157552, “Antimalarial and antitubercular nostocarboline and eudistomin derivatives: synthesis, in vitro and in vivo biological evaluation” (Bioorg Med Chem, 2010)

What follows are compounds tested on Mycolicibacterium smegmatis (assay: Antitubercular activity against Mycobacterium smegmatis mc2 155). Details: str. MC2 155.
Type: functional
Compound `Clc1ccc2[nH]c3c[n+](CCCCCCCCCCCC[n+]4ccc5c(c4)[nH]c4ccc(Cl)cc45)ccc3c2c1` has an MIC99 of 17 µM. `Clc1ccc2[nH]c3c[n+](Cc4cccc(C[n+]5ccc6c(c5)[nH]c5ccc(Cl)cc56)c4)ccc3c2c1` gave an MIC99 of 50 µM. `Clc1ccc2[nH]c3c[n+](CCOCC[n+]4ccc5c(c4)[nH]c4ccc(Cl)cc45)ccc3c2c1.[Cl-].[Cl-]` gave an MIC99 of 46 µM. Work on `Clc1ccc2[nH]c3c[n+](Cc4ccc(-c5ccc(C[n+]6ccc7c(c6)[nH]c6ccc(Cl)cc67)cc5)cc4)ccc3c2c1.[Cl-].[Cl-]` yielded an MIC99 of 152 µM. `Clc1ccc2[nH]c3c[n+](CCCCCCCCCC[n+]4ccc5c(c4)[nH]c4ccc(Cl)cc45)ccc3c2c1` was tested, and the MIC99 was greater than 142 µM. Work on `Clc1ccc2[nH]c3c[n+](Cc4ccc(C[n+]5ccc6c(c5)[nH]c5ccc(Cl)cc56)cc4)ccc3c2c1` yielded an MIC99 greater than 170 µM. For `Clc1ccc2[nH]c3c[n+](CCCCCCCC[n+]4ccc5c(c4)[nH]c4ccc(Cl)cc45)ccc3c2c1`, the MIC99 was 147 µM. Compound `Clc1ccc2[nH]c3c[n+](CCCCCC[n+]4ccc5c(c4)[nH]c4ccc(Cl)cc45)ccc3c2c1.[Br-].[Br-]` has an MIC99 of 20 µM. `C[n+]1ccc2c(c1)[nH]c1ccc(Cl)cc12.[I-]` [NOSTOCARBOLINE] gave an MIC99 of 290 µM.

The compounds below were run on Plasmodium berghei (assay: Antiparasitic activity against Plasmodium berghei infected in mice (Mus musculus) assessed as reduction of parasitaemia at 50 mg/kg, intraperitoneally administered 4, 24, 48, 72 hrs post infection measured 24 hrs of last treatment on day 4 relative to control). Details: route intraperitoneal.
Type: functional
Parameters: scale not given: the % may be the effect or the level left
How it was run: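 Compounds formulated in DMSO/water and given i.p. at 50 mg/kg, 4 doses, to P. berghei-infected mice. Parasitaemia measured by FACS on day 4 post infection, 24 h after the last dose. Activity is the difference in mean % parasitaemia between control (n = 5 mice) and treated groups, as % of control. Mean survival time was also recorded.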
`Clc1ccc2[nH]c3c[n+](CCOCC[n+]4ccc5c(c4)[nH]c4ccc(Cl)cc45)ccc3c2c1.[Cl-].[Cl-]` showed an Activity of 2.6%. For `Clc1ccc2[nH]c3c[n+](Cc4ccc(-c5ccc(C[n+]6ccc7c(c6)[nH]c6ccc(Cl)cc67)cc5)cc4)ccc3c2c1.[Cl-].[Cl-]`, the Activity was 0%. In the case of `Clc1ccc2[nH]c3c[n+](CCCCCC[n+]4ccc5c(c4)[nH]c4ccc(Cl)cc45)ccc3c2c1.[Br-].[Br-]`, the Activity is reported as 0%. `C[n+]1ccc2c(c1)[nH]c1ccc(Cl)cc12.[I-]` [NOSTOCARBOLINE] showed an Activity of 49.6%.

These compounds were tested on Corynebacterium glutamicum (assay: Antitubercular activity against Corynebacterium glutamicum ATCC 13032). Details: not given.
Type: functional
How it was run: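 Grown in 7H9 medium; susceptibility determined by resazurin reduction. MIC99 is the lowest drug concentration preventing growth of 99% of cells.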
`Clc1ccc2[nH]c3c[n+](CCCCCCCCCCCC[n+]4ccc5c(c4)[nH]c4ccc(Cl)cc45)ccc3c2c1` gave an MIC99 of 14 µM. `Clc1ccc2[nH]c3c[n+](Cc4cccc(C[n+]5ccc6c(c5)[nH]c5ccc(Cl)cc56)c4)ccc3c2c1` was tested, and the MIC99 was 20 µM. Compound `Clc1ccc2[nH]c3c[n+](CCOCC[n+]4ccc5c(c4)[nH]c4ccc(Cl)cc45)ccc3c2c1.[Cl-].[Cl-]` has an MIC99 of 9 µM. `Clc1ccc2[nH]c3c[n+](Cc4ccc(-c5ccc(C[n+]6ccc7c(c6)[nH]c6ccc(Cl)cc67)cc5)cc4)ccc3c2c1.[Cl-].[Cl-]` was tested, and the MIC99 was greater than 15 µM. With `Clc1ccc2[nH]c3c[n+](CCCCCCCCCC[n+]4ccc5c(c4)[nH]c4ccc(Cl)cc45)ccc3c2c1` the MIC99 was 14 µM. In the case of `Clc1ccc2[nH]c3c[n+](Cc4ccc(C[n+]5ccc6c(c5)[nH]c5ccc(Cl)cc56)cc4)ccc3c2c1`, the MIC99 is reported as greater than 17 µM. In the case of `Clc1ccc2[nH]c3c[n+](CCCCCCCC[n+]4ccc5c(c4)[nH]c4ccc(Cl)cc45)ccc3c2c1`, the MIC99 is reported as 7 µM. `Clc1ccc2[nH]c3c[n+](CCCCCC[n+]4ccc5c(c4)[nH]c4ccc(Cl)cc45)ccc3c2c1.[Br-].[Br-]` gave an MIC99 of 8 µM. For `C[n+]1ccc2c(c1)[nH]c1ccc(Cl)cc12.[I-]` [NOSTOCARBOLINE], the MIC99 was greater than 29 µM.

What follows are compounds tested on Mycobacterium tuberculosis (assay: Antitubercular activity against Mycobacterium tuberculosis H37Rv). Details: not given.
Type: functional
`Clc1ccc2[nH]c3c[n+](CCCCCCCCCCCC[n+]4ccc5c(c4)[nH]c4ccc(Cl)cc45)ccc3c2c1` gave an MIC99 of 7 µM. In the case of `Clc1ccc2[nH]c3c[n+](Cc4cccc(C[n+]5ccc6c(c5)[nH]c5ccc(Cl)cc56)c4)ccc3c2c1`, the MIC99 is reported as 20 µM. `Clc1ccc2[nH]c3c[n+](CCOCC[n+]4ccc5c(c4)[nH]c4ccc(Cl)cc45)ccc3c2c1.[Cl-].[Cl-]` showed an MIC99 of 18 µM. Compound `Clc1ccc2[nH]c3c[n+](Cc4ccc(-c5ccc(C[n+]6ccc7c(c6)[nH]c6ccc(Cl)cc67)cc5)cc4)ccc3c2c1.[Cl-].[Cl-]` has an MIC99 greater than 15 µM. In the case of `Clc1ccc2[nH]c3c[n+](CCCCCCCCCC[n+]4ccc5c(c4)[nH]c4ccc(Cl)cc45)ccc3c2c1`, the MIC99 is reported as 4 µM. In the case of `Clc1ccc2[nH]c3c[n+](Cc4ccc(C[n+]5ccc6c(c5)[nH]c5ccc(Cl)cc56)cc4)ccc3c2c1`, the MIC99 is reported as greater than 17 µM. `Clc1ccc2[nH]c3c[n+](CCCCCCCC[n+]4ccc5c(c4)[nH]c4ccc(Cl)cc45)ccc3c2c1` was tested, and the MIC99 was 7 µM. For `Clc1ccc2[nH]c3c[n+](CCCCCC[n+]4ccc5c(c4)[nH]c4ccc(Cl)cc45)ccc3c2c1.[Br-].[Br-]`, the MIC99 was 8 µM. With `C[n+]1ccc2c(c1)[nH]c1ccc(Cl)cc12.[I-]` [NOSTOCARBOLINE] the MIC99 was greater than 29 µM.

The compounds below were run on Plasmodium berghei (assay: Antiparasitic activity against Plasmodium berghei infected in mice (Mus musculus) assessed as survival days at 50 mg/kg, intraperitoneally administered 4, 24, 48, 72 hrs post infection). Details: route intraperitoneal.
Type: functional
How it was run: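 Infected mice received the compounds formulated in DMSO/water, given i.p. as 4 × 50 mg/kg. Parasitaemia was measured by FACS on day 4 post infection, 24 h after the last treatment. Activity was taken as the reduction in mean % parasitaemia versus the untreated control group (n = 5 mice). Mean survival time in days was recorded.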
`C[n+]1ccc2c(c1)[nH]c1ccc(Cl)cc12.[I-]` [NOSTOCARBOLINE] showed a Survival of 7.3 days.
